The results in this text go back to ChEMBL document CHEMBL2010749, “Cytotoxic phloroglucinols from the leaves of Myrtus communis” (J Nat Prod, 2012).

For orientation: IC50 means the concentration that gives 50% inhibition. High values mean weaker potency, low ones greater potency. Usually MIC stands for the lowest concentration found to suppress growth. Low values mean a more susceptible organism, high ones a less susceptible organism.

The test system of experiment [1] is MT4. As to the kind of experiment: Cytotoxicity against human MT4 cells after 96 hrs. The format is functional, cell-based. The note with it: MT4, 96 h.
For experiment [2], the system named is Staphylococcus aureus. As to the kind of experiment: Antibacterial activity against Staphylococcus aureus ATCC 25923 after 20 hrs by doubling dilution method. The format is functional. The note with it: ATCC 25923, 20 h. An outline of the steps: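 Broth doubling-dilution in 96-well format: overnight nutrient-broth cultures (37 °C) adjusted to about 10^5 cells/mL; compound stocks in EtOH diluted 2-fold across wells in culture suspension. After 20 h at 37 °C in moist atmosphere, thiazolyl blue tetrazolium added, 4 h further incubation; living bacteria seen as violet turbid wells; MIC read as lowest inhibitory concentration.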

Experiment [3] has as its system HepG2. As to the kind of experiment: Cytotoxicity against human HepG2 cells after 96 hrs. The format is functional, cell-based. The note with it: HepG2, 96 h.
Experiment [4] concerns DU-145. As to the kind of experiment: Cytotoxicity against human DU145 cells after 96 hrs. The format is functional, cell-based. The note with it: DU-145, 96 h.
Experiment [5] can be described thus: Selectivity ratio of IC50 for human CRL7065 to MIC for Staphylococcus aureus ATCC 25923. The format is functional.

In brackets after ≈: the same amount, converted by molar mass. Some results are limits rather than exact numbers.

`C=C1CC[C@]2(C)OC3=C(C(=O)C(C)(C)C(=O)C3(C)C)[C@@H](C(C)C)[C@@H]2[C@H]1C1CCCC1(C)C` (relative stereo) returned an IC50 in experiment [1] above 100 µM. Also, the MIC in experiment [2] was above 560 µM.

The compound `CC(C)[C@@H]1C[C@@]2(CC[C@]3(C(C)C)C[C@H]23)OC2=C1C(=O)C(C)(C)C(=O)C2(C)C` (relative stereo) yielded an IC50 in experiment [1] of 41.4 µM. In experiment [2], this compound gave an MIC above 560 µM.

On to `COc1cc([C@@H]2c3cc4c(cc3[C@@H](O[C@@H]3O[C@@H]5CO[C@@H](C)O[C@H]5[C@H](O)[C@H]3O)[C@H]3COC(=O)[C@H]23)OCO4)cc(OC)c1O` [ETOPOSIDE], for which the half-maximal inhibitory concentration (IC50) came to 0.09 µM in experiment [1], 4 µM in experiment [3] and 3 µM in experiment [4].

In the case of `CC(C)C(=O)c1c(O)c([C@H](C2=C(O)C(C)(C)C(=O)C(C)(C)C2=O)C(C)C)c2c3c1OC(C)(C)C[C@H]3[C@H]1C(C)(C)C(=O)C(C)(C)[C@@]1(O)O2` (relative stereo), the IC50 in experiment [1] came to 2.1 µM; in experiment [3], 4 µM; in experiment [4], 3 µM. In addition, the MIC in experiment [2] came out at 0.38 µM (≈ 0.248 µg/mL). Besides, in experiment [5], the Ratio amounted to 35.

On to `O=C(N[C@H](CO)[C@H](O)c1ccc([N+](=O)[O-])cc1)C(Cl)Cl` [CHLORAMPHENICOL], for which the MIC in experiment [2] is 4 µM (≈ 1.29 µg/mL).

With `CC[C@@]1(O)C(=O)OCc2c1cc1n(c2=O)Cc2cc3ccccc3nc2-1` [CAMPTOTHECIN], the IC50 in experiment [3] turned out to be 0.02 µM; in experiment [4], 0.015 µM.

Take `CC(C)C(=O)c1c(O)c([C@H](C2=C(O)C(C)(C)C(=O)C(C)(C)C2=O)C(C)C)c(O)c([C@H](C2=C(O)C(C)(C)C(=O)C(C)(C)C2=O)C(C)C)c1O` [MYRTUCOMMULONE A]: the IC50 was found to be 4.7 µM in experiment [1], 6 µM in experiment [3] and 5 µM in experiment [4]. In experiment [2], this compound had an MIC of 2.2 µM (≈ 1.47 µg/mL).
